High-throughput results from PubChem BioAssay.
This is a sample that favours compounds with a hit; in the whole collection about 2.6% have one here.
SENP7 inh: SENP7 protease inhibitors, primary screen, biochemical, luminescence, uHTS; inhibition, % at 5 µM; Sentrin-specific protease 7 (Homo sapiens), Q9BQF6; hit rate 1.5% among 330,000; recombinant SENP7, Z-RLRGG-aminoluciferin luminescence, 40 min;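 active = inhibition above about 50% at the single test dose, limit read from the data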;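 also: plate controls were DMSO with enzyme for no effect and no enzyme buffer wells for full effect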
SENP8 block-1: SENP8 protease inhibitors, primary screen, biochemical, luminescence. Sentrin-specific protease 8 (Homo sapiens), Q96LD8. purified SENP8, Z-RLRGG-aminoluciferin cleavage. inhibition, % at 10 µM. hit rate 1.2% among 330,000; in the data active = inhibition above about 50%
UCH37 inh: inhibitors of human UCH37 deubiquitinase, primary screen, biochemical, Ub-AMC cleavage, fluorescence | Ubiquitin carboxyl-terminal hydrolase isozyme L5 (Homo sapiens), Q9Y5K5 | purified proteasome/UCH37 | inhibition, % (no concentration beside the values) | hit rate 0.33% among 330,000 | AID 588478, 2011;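 active = mean inhibition over replicate wells above about 20%, limit read from the data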;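 also: 0% = compound-free wells with enzyme and 100% = wells lacking proteasome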
Target sequence (Q9Y5K5 whole entry, looked up): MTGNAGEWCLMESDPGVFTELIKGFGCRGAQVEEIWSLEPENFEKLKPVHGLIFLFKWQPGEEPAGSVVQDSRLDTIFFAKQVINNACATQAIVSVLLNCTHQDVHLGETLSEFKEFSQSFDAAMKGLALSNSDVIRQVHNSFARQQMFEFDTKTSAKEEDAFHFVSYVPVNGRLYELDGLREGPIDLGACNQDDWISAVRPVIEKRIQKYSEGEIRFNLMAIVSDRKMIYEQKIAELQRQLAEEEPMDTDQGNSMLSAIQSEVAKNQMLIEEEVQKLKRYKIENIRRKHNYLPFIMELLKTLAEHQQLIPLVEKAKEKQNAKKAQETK
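Reagent: Ub-AMC substrate; assay system: Proteasome-associated human UCH37 deubiquitinase; controls: no-proteasome and no-compound wells; read-out: % inhibition of Ub-AMC cleavage fluorescence; timing: 30 min preincubation with enzyme, 25 min cleavage at room temperature; signal: AMC fluorescence from Ub-AMC cleavage, excitation 355 nm, emission 460 nm; buffer or medium: Tris-HCl pH 7.4 plus ovalbumin, ATP-MgCl2, DTT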
SENP8 block-2: human SENP8 protease inhibitors, primary screen, biochemical, fluorescence, Nedd8 protein substrate, uHTS | hit rate 0.64% among 360,000 | recombinant SENP8 | inhibition, % at 20 µM | Sentrin-specific protease 8 (Homo sapiens), Q96LD8; in the data active = inhibition mostly above about 40%, no sharp cut-off; inactive = mostly below about 27%
SENP1 FRET inh: human SENP1 catalytic domain inhibitors, primary screen, biochemical, FRET, uHTS; Sentrin-specific protease 1 (Homo sapiens), Q9P0U3; recombinant SENP1 catalytic domain, CyPet-SUMO1-YPet FRET cleavage; inhibition, % at 10 µM; hit rate 0.21% among 360,000; AID 624204, 2012;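 active = inhibition at least 30% at 10 µM, raw YFP signal under a set limit, fluorescence ratio 0.5 to 1.5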;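 also: 0% = enzyme with DMSO and 100% = no enzyme wells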
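Material: hSENP1 catalytic domain, recombinant; medium: Tris pH 8 with BME, BSA, NP40 and catalase; compound: single concentration of 10 µM compound, 0.5% DMSO final; technique: FRET read of cyan and yellow fluorescence; timing: 50 min enzyme reaction, room temperature, light-protected; reagent: SFCypet-SUMO1-SFYpet substrate at 25 nM; control set: no-enzyme low, enzyme-DMSO high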
SENP6 block: SENP6 protease inhibitors, primary screen, biochemical, luminescence, uHTS; hit rate 1.8% among 330,000; Recombinant SENP6 catalytic domain, aminoluciferin luminescence; inhibition, % at 10 µM; AID 2599, 2010; Sentrin-specific protease 6 (Homo sapiens), Q9GZR1;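 active = inhibition above about 50% at the single tested dose, limit read from the data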;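 also: plate controls were DMSO wells with enzyme for no effect and DMSO wells lacking enzyme for full effect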
SENP8 confirm: SENP8 protease inhibitors, retest, confirmation, biochemical, luminescence, single concentration | AID 488912, 2010 | hit rate 40% among 6,200 | inhibition, % at 12.5 µM | shares compounds with SENP7 inh | Recombinant SENP8, Z-RLRGG-aminoluciferin luminescence, 60 min;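 active = mean inhibition across replicates above about 50%, limit read from the data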
SENP6 conf: SENP6 protease inhibitors, confirmation, biochemical, luminescence, single concentration | shares compounds with SENP7 inh | recombinant SENP6, Z-RLRGG-aminoluciferin luminescence | inhibition, % at 12.5 µM | hit rate 58% among 6,200
SENP7 confirm: SENP7 protease inhibitors, retest, confirmation, biochemical, luminescence, single concentration; shares compounds with SENP7 inh; AID 488917, 2010; hit rate 69% among 6,200; inhibition, % at 12.5 µM; recombinant SENP7, Z-RLRGG-aminoluciferin luminescence, 40 min
Casp3 SENP sel: caspase-3 protease inhibitors, confirmation, selectivity assay for SENP inhibitor project, biochemical, single concentration. shares compounds with SENP7 inh. purified caspase-3, Z-DEVD-aminoluciferin luminescence, 60 min. hit rate 60% among 6,200. inhibition, % at 12.5 µM;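 active = mean inhibition above about 50%, limit read from the data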;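 also: plate controls were enzyme with DMSO for no effect and wells without caspase-3 for full effect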
Target sequence (P42574 28-227 limits assumed): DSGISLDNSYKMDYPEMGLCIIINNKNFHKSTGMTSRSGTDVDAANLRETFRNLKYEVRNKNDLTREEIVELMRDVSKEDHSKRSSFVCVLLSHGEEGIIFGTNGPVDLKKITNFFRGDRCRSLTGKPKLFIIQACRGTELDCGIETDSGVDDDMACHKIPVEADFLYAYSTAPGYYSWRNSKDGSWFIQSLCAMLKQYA
Luc interf: luminescence interference (SENP counter-screen); shares compounds with SENP7 inh; Pre-incubated SENP8/Z-RLRGG-aminoluciferin, luciferase luminescence interference; hit rate 39% among 6,200; AID 488919; inhibition, % at 12.5 µM;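 active = mean inhibition above about 50% when retested at one dose, limit read from the data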;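 also: plate controls were DMSO wells with completed reaction for no effect and substrate without enzyme for full effect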
An asterisk follows results filed as active; i = inactive; . = no result shown.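 The calls were made as follows, unless noted: active = mean inhibition above about 50% in the one-dose retest (limit read from the data); inactive = the rest.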

SMILES | SENP7 inh | SENP8 block-1 | UCH37 inh | SENP8 block-2 | SENP1 FRET inh | SENP6 block | SENP8 confirm | SENP6 conf | SENP7 confirm | Casp3 SENP sel | Luc interf
NC(=O)c1ccccc1NC(=O)c1ccc2ccccc2c1 | 90* | 79* | -17 | 0 | 1 | 96* | 51* | 82* | 98* | 81* | 59*
C=CCNC(=O)c1cc(Cl)ccn1 | 89* | 3 | -1 | 9 | -1 | 5 | -7 | 0 | -7 | -4 | -5
CC1=NN(C(N)=S)C(=O)C1N=Nc1c(Br)cc(Br)cc1Br (centres undefined) | 0 | 74* | . | 18 | 3 | 85* | 1 | 82* | 90* | 51* | 58*
Oc1cc(NCCc2cccnc2)cc2cccnc12 | 39 | 48 | -2 | -158 | 2 | 72* | 14 | 49 | 14 | 88* | -4
Cn1c2ccccc2c(=O)c2cc(C#CC3(O)CCCCC3)ccc21 | 97* | 92* | -18 | i | -29 | 96* | 46 | 57* | 36 | 62* | 78*
Cc1ccc(NC(=O)CCC(=O)NN=Cc2cccnc2)cc1 | . | . | 1 | . | . | . | . | . | . | . | .
CCOC(=O)c1c(-c2ccc(C)cc2)csc1N=C(C)C1=C(O)c2ccccc2C1=O | . | . | 8 | . | . | . | . | . | . | . | .
Cc1cccc(C(=O)n2c(=S)nc3ccccn32)c1 | 90* | 46 | 3 | 3 | 0 | 91* | 77* | 82* | 92* | 69* | 56*
Cn1c(=NC(=O)c2ccc(S(=O)(=O)N3CCCc4ccccc43)cc2)sc2cc(S(C)(=O)=O)ccc21 | 5 | 9 | -2 | -86 | 4 | 7 | . | . | . | . | .
N#CCCNN=C(Cc1nc2ccccc2[nH]1)c1cccc(Cl)c1 | . | . | 4 | . | . | . | . | . | . | . | .
Nc1nc2ccccc2n1C(=O)c1ccccc1 | 96* | 86* | -11 | 7 | -1 | 96* | 70* | 93* | 100* | 96* | 41
O=C(Cc1cccs1)Nc1ccccc1NC(=O)Cc1cccs1 | 6 | 4 | -1 | 17 | 0 | 10 | . | . | . | . | .
Cc1ccc(NC(=O)Cc2noc3ccccc23)cc1 | 44 | 24 | 4 | 3 | 0 | 51* | 47 | 47 | 74* | 61* | 17
COc1cccc(C=NN2CCN(c3ccc(Cl)cc3)CC2)c1OC | . | . | 3 | . | . | . | . | . | . | . | .
CCOC(=O)c1sc(NC(=O)c2ccco2)nc1C | 54* | 9 | -12 | -49 | 3 | 59* | 6 | 6 | -6 | 5 | -3
CC(=NNS(=O)(=O)c1ccc(Cl)c([N+](=O)[O-])c1)c1ccc(C)o1 | . | . | 8 | . | . | . | . | . | . | . | .
Cc1ccc(CC(=O)c2ccc(Cl)cc2)cc1 | -7 | -10 | 0 | 14 | 0 | -30 | . | . | . | . | .
COc1ccc(C(=O)Nc2cc(OC)nc(OC)n2)cc1 | 83* | 74* | 0 | 32 | -1 | 87* | 83* | 83* | 97* | 92* | 84*
